Results from ChEMBL document CHEMBL5724801, “EUbOPEN Chemogenomics Library - Multiplex” (2024).
“And” between values parts separate entries of the source, which are not always exact repeats. Identical values can stand only once.

Test system: U2OS
Test: Multiplex assay against U2OS
Format: toxicity, cell-based
Settings: human
Procedure, shortened: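 Tubulin, mitochondrial-mass and membrane-permeability phenotypes are per cents of healthy-nucleus cells. Cells were gated by CellPathfinder machine learning into Hoechst high-intensity objects or normal cells, normal cells into healthy, pyknosed or fragmented nuclei, and pyknosed cells into mitotic or apoptotic. Before that, live cells stained at seeding with Hoechst33342, BioTracker Green Microtubule Cytoskeleton Dye, MitoTracker Red and Annexin V Alexa Fluor 680 were imaged on a CQ1 microscope at 37°C and 5% CO2 after compound addition.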

[1] = 12 h, 1 µM, compound concentration 1 uM
[2] = 12 h, 10 µM, compound concentration 10 uM
[3] = 24 h, 1 µM, compound concentration 1 uM
[4] = 24 h, 10 µM, compound concentration 10 uM
[5] = 48 h, 1 µM, compound concentration 1 uM
[6] = 48 h, 10 µM, compound concentration 10 uM

## COc1cc2nc(N3CCN(C(=O)c4ccco4)CC3)nc(N)c2cc1OC.Cl [PRAZOSIN HYDROCHLORIDE]
[1]
  Population Apoptotic (%): 88% and 94%
  Population Fragmented Nuclei (%): 21% and 18%
  Population Healthy Nuclei (%): 70% and 69%
  Population Hoechst High Intensity Objects (%): 2% and 1%
  Population Membrane Permeable-Phenotype (%): 4% and 5%
  Population Mitochondria Different-Phenotype (%): 2% and 7%
  Population Mitotic Cells (%): 11% and 5%
  Population Normal (%): 97% and 98%
  Population Pyknosed Nuclei (%): 7% and 12%
  Population Tubulin-Different-Phenotype (%): 1% and 8%
  Total Cell Count: 235 and 159
[2]
  Population Apoptotic (%): 86% and 72%
  Population Fragmented Nuclei (%): 25% and 15%
  Population Healthy Nuclei (%): 67% and 74%
  Population Hoechst High Intensity Objects (%): 3% and 0%
  Population Membrane Permeable-Phenotype (%): 12% and 4%
  Population Mitochondria Different-Phenotype (%): 2% and 5%
  Population Mitotic Cells (%): 13% and 27%
  Population Normal (%): 96% and 99%
  Population Pyknosed Nuclei (%): 7% and 9%
  Population Tubulin-Different-Phenotype (%): 6% and 7%
  Total Cell Count: 216 and 114
[3]
  Population Apoptotic (%): 95% and 100%
  Population Fragmented Nuclei (%): 22% and 15%
  Population Healthy Nuclei (%): 69% and 74%
  Population Hoechst High Intensity Objects (%): 1% and 0%
  Population Membrane Permeable-Phenotype (%): 8% and 10%
  Population Mitochondria Different-Phenotype (%): 2% and 5%
  Population Mitotic Cells (%): 4% and 0%
  Population Normal (%): 98% and 100%
  Population Pyknosed Nuclei (%): 7% and 10%
  Population Tubulin-Different-Phenotype (%): 4% and 9%
  Total Cell Count: 273 and 188
[4]
  Population Apoptotic (%): 78% and 85%
  Population Fragmented Nuclei (%): 23% and 13%
  Population Healthy Nuclei (%): 68% and 71%
  Population Hoechst High Intensity Objects (%): 2% and 1%
  Population Membrane Permeable-Phenotype (%): 8% and 7%
  Population Mitochondria Different-Phenotype (%): 6% and 5%
  Population Mitotic Cells (%): 21% and 14%
  Population Normal (%): 97% and 98%
  Population Pyknosed Nuclei (%): 7% and 15%
  Population Tubulin-Different-Phenotype (%): 6% and 4%
  Total Cell Count: 244 and 138
[5]
  Population Apoptotic (%): 94% and 100%
  Population Fragmented Nuclei (%): 16% and 15%
  Population Healthy Nuclei (%): 74% and 77%
  Population Hoechst High Intensity Objects (%): 2% and 1%
  Population Membrane Permeable-Phenotype (%): 6% and 7%
  Population Mitochondria Different-Phenotype (%): 2% and 7%
  Population Mitotic Cells (%): 5% and 0%
  Population Normal (%): 97% and 98%
  Population Pyknosed Nuclei (%): 9% and 7%
  Population Tubulin-Different-Phenotype (%): 2% and 5%
  Total Cell Count: 388 and 266
[6]
  Population Apoptotic (%): 96% and 94%
  Population Fragmented Nuclei (%): 20% and 15%
  Population Healthy Nuclei (%): 71% and 76%
  Population Hoechst High Intensity Objects (%): 1% and 2%
  Population Membrane Permeable-Phenotype (%): 5%
  Population Mitochondria Different-Phenotype (%): 2% and 6%
  Population Mitotic Cells (%): 3% and 5%
  Population Normal (%): 98% and 97%
  Population Pyknosed Nuclei (%): 8%
  Population Tubulin-Different-Phenotype (%): 3%
  Total Cell Count: 341 and 208

## CC(C)(C)c1cc(NC(=O)Nc2ccc(-c3cn4c(n3)sc3cc(OCCN5CCOCC5)ccc34)cc2)no1 [QUIZARTINIB]
[1]
  Population Apoptotic (%): 48% and 78%
  Population Fragmented Nuclei (%): 24% and 17%
  Population Healthy Nuclei (%): 61% and 70%
  Population Hoechst High Intensity Objects (%): 6% and 1%
  Population Membrane Permeable-Phenotype (%): 13% and 6%
  Population Mitochondria Different-Phenotype (%): 4% and 6%
  Population Mitotic Cells (%): 51% and 21%
  Population Normal (%): 93% and 98%
  Population Pyknosed Nuclei (%): 14% and 11%
  Population Tubulin-Different-Phenotype (%): 8% and 4%
  Total Cell Count: 213 and 119
[2]
  Population Apoptotic (%): 58% and 23%
  Population Fragmented Nuclei (%): 30% and 11%
  Population Healthy Nuclei (%): 47% and 65%
  Population Hoechst High Intensity Objects (%): 13% and 6%
  Population Membrane Permeable-Phenotype (%): 85% and 62%
  Population Mitochondria Different-Phenotype (%): 26% and 33%
  Population Mitotic Cells (%): 41% and 76%
  Population Normal (%): 86% and 94%
  Population Pyknosed Nuclei (%): 21% and 22%
  Population Tubulin-Different-Phenotype (%): 76% and 54%
  Total Cell Count: 197 and 100
[3]
  Population Apoptotic (%): 57% and 62%
  Population Fragmented Nuclei (%): 25% and 15%
  Population Healthy Nuclei (%): 56% and 72%
  Population Hoechst High Intensity Objects (%): 2% and 0%
  Population Membrane Permeable-Phenotype (%): 15% and 9%
  Population Mitochondria Different-Phenotype (%): 8% and 4%
  Population Mitotic Cells (%): 42% and 37%
  Population Normal (%): 97% and 99%
  Population Pyknosed Nuclei (%): 17% and 12%
  Population Tubulin-Different-Phenotype (%): 7% and 5%
  Total Cell Count: 234 and 134
[4]
  Population Apoptotic (%): 63% and 51%
  Population Healthy Nuclei (%): 34% and 58%
  Population Hoechst High Intensity Objects (%): 11% and 2%
  Population Membrane Permeable-Phenotype (%): 55% and 40%
  Population Mitochondria Different-Phenotype (%): 38% and 32%
  Population Mitotic Cells (%): 36% and 48%
  Population Normal (%): 88% and 97%
  Population Pyknosed Nuclei (%): 30%
  Population Tubulin-Different-Phenotype (%): 45% and 30%
  Total Cell Count: 195 and 96
[5]
  Population Apoptotic (%): 60% and 73%
  Population Fragmented Nuclei (%): 21% and 16%
  Population Healthy Nuclei (%): 61% and 72%
  Population Hoechst High Intensity Objects (%): 3% and 2%
  Population Membrane Permeable-Phenotype (%): 7% and 9%
  Population Mitochondria Different-Phenotype (%): 2% and 7%
  Population Mitotic Cells (%): 39% and 26%
  Population Normal (%): 96% and 97%
  Population Pyknosed Nuclei (%): 16% and 10%
  Population Tubulin-Different-Phenotype (%): 3% and 6%
  Total Cell Count: 297 and 180
[6]
  Population Apoptotic (%): 72% and 56%
  Population Fragmented Nuclei (%): 33% and 19%
  Population Healthy Nuclei (%): 25% and 48%
  Population Hoechst High Intensity Objects (%): 9% and 5%
  Population Membrane Permeable-Phenotype (%): 41% and 35%
  Population Mitochondria Different-Phenotype (%): 33%
  Population Mitotic Cells (%): 27% and 43%
  Population Normal (%): 90% and 94%
  Population Pyknosed Nuclei (%): 40% and 32%
  Population Tubulin-Different-Phenotype (%): 33% and 28%
  Total Cell Count: 219 and 98
